Among the data in ChEMBL document CHEMBL1128736, “Synthesis and anti-HIV activity of [AZT]-[TSAO-T] and [AZT]-[HEPT] dimers as potential multifunctional inhibitors of HIV-1 reverse transcriptase” (J Med Chem, 1995) are EC50 values, retold here.

What all share (type): functional, organism-based
Test [1] concerns Human immunodeficiency virus 2. The test is described as follows: Inhibitory effect against HIV-2 replication in CEM /TK-(thymidine kinase deficient) cells. The note with it: Human immunodeficiency virus 2, CCRF-CEM. A digest of the protocol: (§1)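 CEM cells (4×10^5/mL; wild-type CEM/0 or thymidine kinase-deficient CEM/TK⁻) infected with HIV-1 or HIV-2 (ROD) at ~100 CCID50/mL, then mixed 1:1 with serial compound dilutions. After 4 days, virus-induced giant cell formation was scored microscopically. EC50 is the concentration inhibiting virus-induced cytopathicity by 50%.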

The test system of test [2] is Human immunodeficiency virus 2. The test is described as follows: Inhibitory effect against HIV-2 replication in CEM cells. The note with it: Human immunodeficiency virus 2, CCRF-CEM. In outline:
as §1

For test [3], the system named is Human immunodeficiency virus 1. The test is described as follows: Inhibitory effect against HIV-1 replication in CEM cells. The note with it: Human immunodeficiency virus 1, CCRF-CEM. A digest of the protocol: as §1

The structures appear in SMILES notation. Where only a bound is given, the exact number is not on record here.

On to `Cc1c(Sc2ccccc2)n(COCCO)c(=O)[nH]c1=O` [HEPT], for which the EC50 in test [1] and in test [2] was more than 100 µM each time.
On to `Cc1cn(C2CC(N=[N+]=[N-])C(CO)O2)c(=O)n(CCCCCCn2c(=O)c(C)c(Sc3ccccc3)n(COCCO)c2=O)c1=O` (stereo not drawn), for which the EC50 in test [1], in test [3] and in test [2] was more than 5 µM in each case.
Regarding `Cc1cn([C@@H]2O[C@H](CO[Si](C)(C)C(C)(C)C)[C@@]3(OS(=O)(=O)C=C3N)[C@H]2O[Si](C)(C)C(C)(C)C)c(=O)n(CCCCn2c(=O)c(C)cn([C@H]3C[C@H](N=[N+]=[N-])[C@@H](CO)O3)c2=O)c1=O`, the 50% effective concentration (EC50) (usually the midpoint of the concentration-response curve) in test [1] is more than 100 µM; in test [3], 0.2 µM; in test [2], more than 100 µM.
For `Cc1cn(C2CC(N=[N+]=[N-])C(CO)O2)c(=O)n(CCCBr)c1=O` (stereo not drawn), the EC50 in test [3] and in test [2] was more than 50 µM throughout.
As to `Cc1cn([C@@H]2O[C@H](CO[Si](C)(C)C(C)(C)C)[C@@]3(OS(=O)(=O)C=C3N)[C@H]2O[Si](C)(C)C(C)(C)C)c(=O)n(CCCCCCn2c(=O)c(C)cn([C@H]3C[C@H](N=[N+]=[N-])[C@@H](CO)O3)c2=O)c1=O`, the figures for the EC50 in test [1], in test [3] and in test [2] were more than 100 µM, 0.21 µM and more than 100 µM, respectively.
`Cc1cn(C2CC(N=[N+]=[N-])C(CO)O2)c(=O)n(CCCCCBr)c1=O` (stereo not drawn): the EC50 was more than 10 µM in test [1], more than 50 µM in test [3] and more than 50 µM in test [2].
As to `Cc1cn(C2CC(N=[N+]=[N-])C(CO)O2)c(=O)n(CCCCCCCCCBr)c1=O` (stereo not drawn), the EC50 in test [1], in test [3] and in test [2] was more than 8 µM throughout.
Regarding `Cc1cn([C@H]2C[C@H](O)[C@@H](CO)O2)c(=O)n(CCCCCCCn2c(=O)c(C)c(Sc3ccccc3)n(COCCO)c2=O)c1=O`, the EC50 in test [3] and in test [2] was more than 30 µM in each case.
With `Cc1cn(C2CC(N=[N+]=[N-])C(CO)O2)c(=O)n(CCCCCCBr)c1=O` (stereo not drawn), in test [1], the EC50 is more than 45 µM.
Take `Cc1cn([C@@H]2O[C@H](CO[Si](C)(C)C(C)(C)C)[C@@]3(OS(=O)(=O)C=C3N)[C@H]2O[Si](C)(C)C(C)(C)C)c(=O)n(CCCn2c(=O)c(C)cn([C@H]3C[C@H](O)[C@@H](CO)O3)c2=O)c1=O`: the EC50 in test [1] is more than 4 µM; in test [3] it was 0.06 µM; in test [2], more than 4 µM.
With `Cc1cn([C@@H]2O[C@H](CO[Si](C)(C)C(C)(C)C)C3(OS(=O)(=O)C=C3N)[C@H]2O[Si](C)(C)C(C)(C)C)c(=O)[nH]c1=O` (stereo partly drawn), the EC50 in test [1] is more than 6 µM; in test [3] it was 0.05 µM; in test [2], more than 6 µM.
In the case of `Cc1cn([C@H]2C[C@H](O)[C@@H](CO)O2)c(=O)n(CCCCCCCBr)c1=O`, the EC50 in test [1], in test [3] and in test [2] was more than 10 µM throughout.
For the compound `Cc1cn([C@@H]2O[C@H](CO[Si](C)(C)C(C)(C)C)[C@@]3(OS(=O)(=O)C=C3N)[C@H]2O[Si](C)(C)C(C)(C)C)c(=O)n(CCCCCCBr)c1=O`, the EC50 is 0.47 µM in test [3] and more than 25 µM in test [2].
Take `Cc1c(Sc2ccccc2)n(COCCO)c(=O)n(CCCCCCBr)c1=O`: the EC50 in test [1] is more than 8 µM.
As to `Cc1cn([C@@H]2O[C@H](CO[Si](C)(C)C(C)(C)C)[C@@]3(OS(=O)(=O)C=C3N)[C@H]2O[Si](C)(C)C(C)(C)C)c(=O)n(CCCCCCCn2c(=O)c(C)cn([C@H]3C[C@H](N=[N+]=[N-])[C@@H](CO)O3)c2=O)c1=O`, the EC50 was 1.58 µM in test [3] and more than 100 µM in test [2].
As for `Cc1cn([C@@H]2O[C@H](CO[Si](C)(C)C(C)(C)C)[C@@]3(OS(=O)(=O)C=C3N)[C@H]2O[Si](C)(C)C(C)(C)C)c(=O)n(CCCCCCCCCBr)c1=O`, the EC50 in test [1], in test [3] and in test [2] was more than 1 µM throughout.
Consider `Cc1cn([C@@H]2O[C@H](CO[Si](C)(C)C(C)(C)C)[C@@]3(OS(=O)(=O)C=C3N)[C@H]2O[Si](C)(C)C(C)(C)C)c(=O)n(CCCCCCCCn2c(=O)c(C)cn([C@H]3C[C@H](N=[N+]=[N-])[C@@H](CO)O3)c2=O)c1=O`, for which the concentration for a half-maximal effect (EC50) in test [3] is 1.56 µM; in test [2] it was more than 100 µM.
`Cc1cn([C@@H]2O[C@H](CO[Si](C)(C)C(C)(C)C)[C@@]3(OS(=O)(=O)C=C3N)[C@H]2O[Si](C)(C)C(C)(C)C)c(=O)n(CCCCCCCCCn2c(=O)c(C)cn([C@H]3C[C@H](N=[N+]=[N-])[C@@H](CO)O3)c2=O)c1=O`: the EC50 in test [1] is more than 100 µM; in test [3] it was 15.3 µM; in test [2], more than 100 µM.
Regarding `Cc1cn([C@@H]2O[C@H](CO[Si](C)(C)C(C)(C)C)[C@@]3(OS(=O)(=O)C=C3N)[C@H]2O[Si](C)(C)C(C)(C)C)c(=O)n(CCCCCCCBr)c1=O`, the EC50 was more than 5 µM in test [1], 0.79 µM in test [3] and more than 1 µM in test [2].
The corresponding values for `Cc1cn([C@H]2C[C@H](O)[C@@H](CO)O2)c(=O)[nH]c1=O` [DOXRIBTIMINE] are more than 40 µM, more than 40 µM and more than 40 µM.
Regarding `Cc1cn([C@@H]2O[C@H](CO[Si](C)(C)C(C)(C)C)[C@@]3(OS(=O)(=O)C=C3N)[C@H]2O[Si](C)(C)C(C)(C)C)c(=O)n(CCCBr)c1=O`, the EC50 in test [3] was 0.11 µM; in test [2] it was more than 100 µM.
For `Cc1cn(C2CC(N=[N+]=[N-])C(CO)O2)c(=O)n(CCCCCCCn2c(=O)c(C)c(Sc3ccccc3)n(COCCO)c2=O)c1=O` (stereo not drawn), the 50% effective concentration (EC50) in test [3] and in test [2] was more than 5 µM throughout.
`Cc1cn([C@H]2C[C@H](N=[N+]=[N-])[C@@H](CO)O2)c(=O)[nH]c1=O` [ZIDOVUDINE]: the EC50 is more than 35 µM in test [1], 0.011 µM in test [3] and 0.011 µM in test [2].
For the compound `Cc1cn([C@@H]2O[C@H](CO[Si](C)(C)C(C)(C)C)[C@@]3(OS(=O)(=O)C=C3N)[C@H]2O[Si](C)(C)C(C)(C)C)c(=O)n(CCCCCCCCBr)c1=O`, the EC50 in test [1], in test [3] and in test [2] was more than 1 µM each time.
For `Cc1cn([C@@H]2O[C@H](CO[Si](C)(C)C(C)(C)C)[C@@]3(OS(=O)(=O)C=C3N)[C@H]2O[Si](C)(C)C(C)(C)C)c(=O)n(CCCn2c(=O)c(C)cn([C@H]3C[C@H](N=[N+]=[N-])[C@@H](CO)O3)c2=O)c1=O`, the EC50 is more than 100 µM in test [1], 0.1 µM in test [3] and more than 100 µM in test [2].
For `Cc1cn([C@@H]2O[C@H](CO[Si](C)(C)C(C)(C)C)[C@@]3(OS(=O)(=O)C=C3N)[C@H]2O[Si](C)(C)C(C)(C)C)c(=O)n(CCCCCn2c(=O)c(C)cn([C@H]3C[C@H](N=[N+]=[N-])[C@@H](CO)O3)c2=O)c1=O`, the EC50 is more than 100 µM in test [1], 0.22 µM in test [3] and more than 100 µM in test [2].
Consider `Cc1cn([C@@H]2O[C@H](CO[Si](C)(C)C(C)(C)C)[C@@]3(OS(=O)(=O)C=C3N)[C@H]2O[Si](C)(C)C(C)(C)C)c(=O)n(CCCCCCCn2c(=O)c(C)cn([C@H]3C[C@H](O)[C@@H](CO)O3)c2=O)c1=O`, for which the EC50 in test [3] was 0.22 µM; in test [2], more than 4 µM.
On to `Cc1cn(C2CC(N=[N+]=[N-])C(CO)O2)c(=O)n(CCCCCCCCBr)c1=O` (stereo not drawn), for which the EC50 in test [1], in test [3] and in test [2] was more than 8 µM each time.
On to `Cc1c(Sc2ccccc2)n(COCCO)c(=O)n(CCCCCCCBr)c1=O`, for which the EC50 in test [1], in test [3] and in test [2] was more than 8 µM in each case.
In the case of `Cc1cn([C@H]2C[C@H](O)[C@@H](CO)O2)c(=O)n(CCCCCCn2c(=O)c(C)c(Sc3ccccc3)n(COCCO)c2=O)c1=O`, the EC50 in test [3] was 79 µM; in test [2] it was more than 30 µM.
The corresponding values for `Cc1cn([C@@H]2O[C@H](CO[Si](C)(C)C(C)(C)C)[C@@]3(OS(=O)(=O)C=C3N)[C@H]2O[Si](C)(C)C(C)(C)C)c(=O)n(CCCCCCn2c(=O)c(C)cn([C@H]3C[C@H](O)[C@@H](CO)O3)c2=O)c1=O` are 0.55 µM and more than 4 µM.
